Experimental data from ChEMBL document CHEMBL4316604, “Discovery of Isaindigotone Derivatives as Novel Bloom's Syndrome Protein (BLM) Helicase Inhibitors That Disrupt the BLM/DNA Interactions and Regulate the Homologous Recombination Repair” (J Med Chem, 2019).
Calls of active or inactive are those of the source. The calls are words filed in the database; no cut-off is given here.

What was measured:
[1] = target: T1, DNA repair protein RAD51 homolog 1 (Homo sapiens) (UniProt Q06609); assay: Induction of RAD51 (unknown origin) binding to ssDNA up to 1 uM […] by ELISA based DNA exchange activity assay
T1 sequence (whole entry): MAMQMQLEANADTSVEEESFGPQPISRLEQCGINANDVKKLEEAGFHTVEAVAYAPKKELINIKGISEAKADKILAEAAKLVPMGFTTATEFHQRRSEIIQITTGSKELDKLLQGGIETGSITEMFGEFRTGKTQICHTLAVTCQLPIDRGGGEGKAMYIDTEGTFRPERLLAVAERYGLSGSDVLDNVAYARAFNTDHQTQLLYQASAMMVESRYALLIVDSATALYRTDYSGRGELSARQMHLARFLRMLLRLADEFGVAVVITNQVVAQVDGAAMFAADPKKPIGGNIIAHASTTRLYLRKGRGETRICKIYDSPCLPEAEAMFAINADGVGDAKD
Outline: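 Biotinylated duplex forked DNA (50 nM final) immobilised on streptavidin plates. BLM (10–1000 nM) preincubated 1 h at 37 °C with ligand series, then added with 250 nM RAD51 for 1 h at 37 °C, ELISA format. Bound RAD51 read at 450 nm as RAD51–ssDNA filament level.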

[2] = target: T2, RecQ-like DNA helicase BLM (Homo sapiens, UniProt P54132); assay: Inhibition of BLM recruitment to DSB sites on HRR in human HCT116 cells at 0.5 to 1 uM after 48 hrs by ChIP assay; assay type: cell-based
T2 sequence (P54132 whole entry): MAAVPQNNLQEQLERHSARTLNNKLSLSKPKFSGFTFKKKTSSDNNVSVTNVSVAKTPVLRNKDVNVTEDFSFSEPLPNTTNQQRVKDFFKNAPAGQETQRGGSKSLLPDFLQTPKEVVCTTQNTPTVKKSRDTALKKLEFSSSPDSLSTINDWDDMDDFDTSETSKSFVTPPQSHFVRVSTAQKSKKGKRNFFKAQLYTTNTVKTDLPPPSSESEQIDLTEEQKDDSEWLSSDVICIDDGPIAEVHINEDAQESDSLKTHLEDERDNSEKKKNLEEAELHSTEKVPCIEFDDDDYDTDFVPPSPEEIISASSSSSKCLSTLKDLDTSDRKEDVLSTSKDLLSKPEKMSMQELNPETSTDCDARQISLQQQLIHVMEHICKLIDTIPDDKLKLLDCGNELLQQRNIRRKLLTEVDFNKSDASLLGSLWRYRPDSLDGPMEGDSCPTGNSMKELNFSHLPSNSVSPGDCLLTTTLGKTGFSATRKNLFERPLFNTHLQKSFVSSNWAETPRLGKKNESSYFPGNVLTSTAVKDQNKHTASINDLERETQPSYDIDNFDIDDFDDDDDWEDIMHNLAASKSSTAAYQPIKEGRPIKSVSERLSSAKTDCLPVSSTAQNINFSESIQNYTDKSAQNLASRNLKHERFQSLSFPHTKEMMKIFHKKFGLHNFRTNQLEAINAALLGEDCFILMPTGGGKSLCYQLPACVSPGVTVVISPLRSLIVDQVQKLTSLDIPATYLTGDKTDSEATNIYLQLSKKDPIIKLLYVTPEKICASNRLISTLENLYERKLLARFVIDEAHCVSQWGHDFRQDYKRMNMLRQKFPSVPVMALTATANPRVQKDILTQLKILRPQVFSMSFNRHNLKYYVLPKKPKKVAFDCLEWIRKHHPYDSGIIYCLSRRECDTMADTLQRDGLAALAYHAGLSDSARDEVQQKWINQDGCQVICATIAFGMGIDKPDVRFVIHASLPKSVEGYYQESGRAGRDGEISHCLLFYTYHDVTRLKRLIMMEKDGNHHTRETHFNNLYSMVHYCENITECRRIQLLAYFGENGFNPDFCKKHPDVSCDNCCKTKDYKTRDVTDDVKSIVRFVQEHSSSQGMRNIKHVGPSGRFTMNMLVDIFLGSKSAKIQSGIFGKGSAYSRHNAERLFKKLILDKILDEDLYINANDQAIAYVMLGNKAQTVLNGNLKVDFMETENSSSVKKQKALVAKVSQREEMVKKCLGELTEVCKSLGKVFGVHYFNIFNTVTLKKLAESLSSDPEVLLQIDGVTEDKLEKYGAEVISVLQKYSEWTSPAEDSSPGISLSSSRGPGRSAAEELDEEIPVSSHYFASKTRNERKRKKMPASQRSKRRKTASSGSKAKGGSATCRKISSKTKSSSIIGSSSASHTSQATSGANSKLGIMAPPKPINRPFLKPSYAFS
Outline: (§1)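 HCT116 cells co-transfected with HRR(−) reporter DSB model (or chromosomal I-SceI DSBs) and I-SceI; after 24 h given 0–2 μM ligand for 24 h. Crosslinked in 1% formaldehyde, chromatin digested by micrococcal nuclease to 0.2–0.5 kb, IP with anti-BLM or anti-RAD51 (IgG control). qPCR at DSB sites, normalised to untreated; triplicate.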

[3] = target: RecQ-like DNA helicase BLM (Homo sapiens, UniProt P54132, Y995A); assay: Binding affinity to His-tagged BLM Y995A mutant (unknown origin) expressed in Escherichia coli BL21 (DE3) by ITC assay
Sequence of RecQ-like DNA helicase BLM (Homo sapiens, UniProt P54132, Y995A) (P54132 whole entry Y995A): as the sequence (P54132 whole entry) above, with Y995A counted along it
Outline: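 ITC at 25 °C in 2 mM MgCl2, 10 mM KH2PO4, pH 7.5: ligand (0.6 mM, syringe) titrated in 10 μL injections, 300 s apart, into BLM642-1296 wild-type or point mutant, or DNA (0.04 mM, cell). His-tagged BLM from E. coli BL21(DE3), induced with […] at 16 °C for 24 h. Heats integrated, fitted to 1:1 model for KD.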

[4] = target: T2, RecQ-like DNA helicase BLM; assay: Inhibition of 5'-biotin labeled forked-DNA binding to BLM in human HCT116 cells assessed as increase in unbound DNA levels at 1 uM after 1 hr by Western blot-based pull down assay; assay type: cell-based
Outline: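 Biotinylated duplex forked DNA loaded on streptavidin magnetic beads overnight at 4 °C. HCT116 RIPA lysate incubated with beads plus ligand for 1 h at 25 °C. Bead eluate and supernatant analysed for BLM by SDS-PAGE/western blot.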

[5] = system: HCT-116; assay: Induction of apoptosis in human HCT116 cells assessed as up-regulation of p53 phosphorylation up to 2 uM after 48 hrs by Western blot analysis; assay type: functional, cell-based
[6] = system: HCT-116; assay: Chemosensitization activity in human HCT116 cells assessed as cisplatin-induced antiproliferative activity at 1.25 uM in presence of cisplatin after 24 hrs by MTT assay (reference value: 15.4%); assay type: functional
[7] = target: T2, RecQ-like DNA helicase BLM; assay: Inhibition of BLM in human HCT116 cells assessed as DNA damage by measuring gammaH2AX up to 2 uM after 48 hrs by […]; assay type: cell-based
[8] = target: T2, RecQ-like DNA helicase BLM; assay: Inhibition of BLM (unknown origin) assessed as increase in RAD51-ssDNA filaments up to 5 uM after 24 hrs by ELISA based DNA exchange activity assay
[9] = target: T2, RecQ-like DNA helicase BLM; assay: Inhibition of BLM in human HCT116 cells assessed as increase in gamma-H2AX expression at half IC50 concentration after 24 hrs by Western blot analysis
[10] = system: HCT-116; assay: Induction of apoptosis in human HCT116 cells assessed as up-regulation of CHK1 phosphorylation up to 2 uM after 24 hrs by Western blot analysis
[11] = target: T2, RecQ-like DNA helicase BLM; assay: Inhibition of BLM in human HCT116 cells assessed as induction of RAD51 recruitment to DSB sites on chromosomes at 0.5 to 1 uM after 48 hrs by ChIP assay; assay type: cell-based; outline: as §1
[12] = target: T2, RecQ-like DNA helicase BLM; assay: Inhibition of His-tagged BLM (unknown origin) expressed in Escherichia coli BL21 (DE3) assessed as reduction in BLM helicase unwinding activity at 10 uM using 5'-biotin labeled forked-DNA as substrate after 1 hr by PAGE analysis
Outline: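 BLM642-1296 (His-tagged, E. coli BL21(DE3)) preincubated with ligand (1.0, 10, 50 μM; ≤1% DMSO) for 1 h at 4 °C. Reaction: 8 nM annealed 5′-biotin duplex forked DNA, 32 nM BLM, 2 mM ATP, 0.1% BSA, 1 h.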

[13] = target: T2, RecQ-like DNA helicase BLM; assay: Inhibition of His-tagged BLM (unknown origin) expressed in Escherichia coli BL21 (DE3) assessed as reduction in BLM helicase unwinding activity using 5'-biotin labeled forked-DNA as substrate after 1 hr by PAGE analysis
[14] = target: T2, RecQ-like DNA helicase BLM; assay: Inhibition of 5'-biotin labeled duplex forked-DNA binding to BLM (unknown origin) assessed as increase in unbound DNA levels at 0.5 to 1 uM after 1 hr by filter-binding assay
Outline: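 BLM (100 nM) preincubated with 0.5 or 1.0 μM ligand for 1 h at 37 °C, then mixed with 8 nM biotinylated duplex forked DNA. Vacuum-filtered through nitrocellulose over nylon membranes; DNA UV-crosslinked and detected by chemiluminescence. Dot grey levels give bound (upper) vs free (lower) DNA, relative to total.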

[15] = system: HCT-116; assay: Induction of apoptosis in human HCT116 cells assessed as apoptotic cells at 2 uM after 48 hrs by Hoechst/propidium iodide-staining based flow cytometry (reference value: 1.09%); assay type: functional
[16] = system: HCT-116; assay: Induction of apoptosis in human HCT116 cells assessed as up-regulation of CHK2 phosphorylation up to 2 uM after 24 hrs by Western blot analysis
[17] = system: HCT-116; assay: Chemosensitization activity in human HCT116 cells assessed as RI-I-induced antiproliferative activity at 1.25 uM in presence of RI-I after 24 hrs by MTT assay; assay type: functional, cell-based

Activity [1]: inactive
inhibition [2]: Active
Kd [3]: 5 µM
inhibition [4]: 84.3%
inhibition [8]: Dose-dependent effect
inhibition [9]: Active
inhibition [11]: Active
inhibition [12]: Active
IC50 [13]: 0.95 µM
inhibition [14]: Active
Structure (SMILES): CCN(CC)CCCNc1cc2nc3n(c(=O)c2cc1F)CC/C3=C\c1ccc(C(C)C)cc1
Activity [5]: Dose-dependent effect
Activity [6]: 71.2%
inhibition [7]: Active
Activity [10]: Dose-dependent effect
Activity [15]: 71.59%
Activity [16]: Dose-dependent effect
Activity [17]: Active
